Data set [1] deals with Survival motor neuron protein (Homo sapiens) (UniProt Q16637). In words: Stabilization of human SMN protein expressed in HEK293 cells expressing SMN2 promoter after 24 hrs by luciferase reporter gene assay relative to control. The data set is classed as cell-based. The method, boiled down:
(§1)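 SMN2-luc reporter cells seeded at 25,000/well overnight, then treated 24 h with six doses (3-fold serial dilutions, top final 10 or 30 μM), 0.1% DMSO. Firefly and Renilla luciferase read by dual-luciferase assay, normalized to DMSO as percent; EC50 and maximal activation from curves. Mean ± SEM, ≥3 trials.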

Data set [2] shares this target. Put plainly: Stabilization of SMN protein in 3813T fibroblasts derived from human SMA patient assessed as increase in SMN protein level after 48 hrs by SDS-PAGE and immunoblot. In short, it runs like this: (§2)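 hTERT-immortalized SMA patient 3813T fibroblasts seeded at 6000/well, next day dosed for 48 h at indicated concentrations, 0.1% DMSO. Lysed in boiling buffer (150 mM NaCl, 10 mM Tris pH 8.0, 2% SDS), run on 10% SDS-PAGE, SMN immunoblotted, normalized to tubulin or actin as fold over DMSO; one-way ANOVA with Dunnett.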

Data set [3] shares this target. In words: Stabilization of SMN protein in 3813T fibroblasts derived from human SMA patient assessed as increase in SMN protein level at 2 uM after 48 hrs by SDS-PAGE and immunoblot. In short, it runs like this:
as §2
Background: A western blot detects proteins with antibodies after separation by electrophoresis.

Data set [4] deals with Plasma. Put plainly: Cmax in mouse plasma at 20 mg/kg, po. The data set is classed as ADME, organism-based. Further details: dose 20 mg/kg, route oral. To be noted: in vivo.
Data set [5] is described as follows: Drug degradation in 0.1 to 1 N HCL after 1 to 24 hrs by LC-MS method. The method, boiled down:
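Compound held in 0.1 N and 1 N HCl at 37 °C for 24 h; aliquots taken at 1, 2, 4, 6 and 24 h and analysed by LCMS for percent degradation.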

The test system of data set [6] is Plasma. Put plainly: AUC (0 to 24 hrs) in mouse plasma at 20 mg/kg, ip. To be noted: in vivo. The data set is classed as ADME, organism-based. On the set-up: dose 20 mg/kg, time < 24 hr, route intraperitoneal.
The test system of data set [7] is Plasma. In words: AUC (0 to 24 hrs) in mouse plasma at 20 mg/kg, po. The data set is classed as ADME, organism-based. Further details: dose 20 mg/kg, time < 24 hr, route oral. To be noted: in vivo.
Data set [8] can be described thus: AUC (0 to 24 hrs) in mouse brain at 20 mg/kg, po. Further details: time < 24 hr, dose 20 mg/kg, route oral. The data set is classed as ADME, organism-based.
Data set [9] has as its system Plasma. In words: Tmax in mouse plasma at 20 mg/kg, ip. The data set is classed as ADME, organism-based. To be noted: in vivo.
Data set [10] deals with Brain. In words: Half life in mouse brain at 20 mg/kg, ip. The data set is classed as ADME, organism-based. To be noted: in vivo.
For data set [11], the system named is Brain. In words: Half life in mouse brain at 20 mg/kg, po. The data set is classed as ADME, organism-based. To be noted: in vivo.
Data set [12] relates to HEK293. In words: Effect on human luciferase-tagged SMN mRNA expressed in HEK293 cells assessed as SMN exon 7 included transcript at 1 and 10 uM after 24 hrs by qRT-PCR relative to GAPDH mRNA expression. The data set is classed as cell-based. In short, it runs like this: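 SMN2-luciferase reporter cells treated with compound; total RNA isolated with Trizol, DNase I treated and reverse transcribed. SYBR Green qPCR for SMN exon 7-included and full-length transcripts, with GAPDH as reference.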
A general note: Quantitative PCR measures a nucleic acid by following its amplification.

The subject of data set [13] is HEK293. In words: Effect on basal level of polyubiquitinated protein in HEK293 cells at 1 and 10 uM incubated for 2 hrs by SDS-PAGE analysis. The data set is classed as cell-based. To be noted: human, hek293, 2 h. In short, it runs like this: (§3)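 HEK293 cells pretreated 2 h with test compound or MG-132 (1 and 10 μM), then DMSO or cycloheximide (10 μM) added and incubated a further 6 h; final DMSO 0.2%. Lysates run on 4–15% gradient SDS-PAGE; anti-ubiquitin blot for polyubiquitinated proteins, tubulin as loading control.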

In data set [14] the test system is Liver. Put plainly: Half life in human liver microsomes. The data set is classed as ADME, microsome. The method, boiled down: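 Compound stability in mouse and human liver microsomes, expressed as half-life in min.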
On the technique in general: Liver microsomes are a subcellular fraction often used to study metabolism.

Data set [15] has as its system SH-SY5Y. In words: Cytotoxicity against human SH-SY5Y cells assessed as reduction in cell viability at 100 times EC50 concentration after 48 hrs by CellTiter 96 AQueous one solution cell proliferation assay. The data set is classed as cell-based. In short, it runs like this: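 SH-SY5Y cells seeded at 10,000/well, next day treated with graded compound doses in duplicate for 48 h, 0.2% DMSO constant; CellTiter 96 AQueous One reagent added for the last 4 h; cycloheximide 200 ng/mL as toxicity control.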

Data set [16] concerns the target Survival motor neuron protein (Homo sapiens) (UniProt Q16637). Put plainly: Stabilization of human SMN protein expressed in HEK293 cells at 10 to 30 uM after 24 hrs by luciferase reporter gene assay. The data set is classed as cell-based. The method, boiled down:
as §1

Data set [17] concerns HEK293. In words: Effect on cycloheximide-induced reduction in basal level of polyubiquitinated protein level in HEK293 cells at 1 uM pretreated for 2 hrs followed by cycloheximide addition measured after 6 hrs by SDS-PAGE analysis. The data set is classed as functional, cell-based. To be noted: Homo sapiens. In short, it runs like this: as §3
Data set [18] is filed under the species Oryctolagus cuniculus. Put plainly: Effect on proteasome in rabbit reticulocyte lysates assessed as MBP-HPV-16 E6-mediated p53 degradation at 10 and 30 uM incubated for 30 mins prior to MBP-E6 addition by Western blot analysis. The method, boiled down: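 Purified p53 and MBP-HPV16 E6. E6 (0.1 μM) or buffer then added for 2 h at 25 °C, stopped at 75 °C. p53 read by 10% SDS-PAGE/Western (PAb1801).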

Data set [19] deals with HEK293. Put plainly: Effect on LC3-2 level in HEK293 cells at 10 uM after 8 hrs by immunoblot analysis. The data set is classed as functional, cell-based. Particulars: Homo sapiens. The method, boiled down: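 HEK293 cells exposed 8 h to DMSO, compound or chloroquine; LC3 and p62 assessed by immunoblot.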
Data set [20] addresses T1, CYP1A2 (Homo sapiens, UniProt P05177).
T1 sequence (P05177 whole entry): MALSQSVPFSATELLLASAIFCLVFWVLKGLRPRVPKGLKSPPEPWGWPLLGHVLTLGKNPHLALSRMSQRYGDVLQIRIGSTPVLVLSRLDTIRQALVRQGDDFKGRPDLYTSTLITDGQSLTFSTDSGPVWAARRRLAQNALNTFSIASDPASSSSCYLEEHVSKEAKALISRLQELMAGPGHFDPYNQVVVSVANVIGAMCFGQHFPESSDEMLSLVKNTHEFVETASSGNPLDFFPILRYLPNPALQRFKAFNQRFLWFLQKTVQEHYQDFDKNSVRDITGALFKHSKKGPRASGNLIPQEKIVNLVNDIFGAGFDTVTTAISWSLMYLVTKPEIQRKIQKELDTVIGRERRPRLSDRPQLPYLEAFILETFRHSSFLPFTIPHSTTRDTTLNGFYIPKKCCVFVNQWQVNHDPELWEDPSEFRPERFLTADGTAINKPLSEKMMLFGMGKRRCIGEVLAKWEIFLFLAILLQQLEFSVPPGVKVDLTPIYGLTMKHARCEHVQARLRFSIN
Put plainly: Inhibition of CYP1A2 (unknown origin) at 10 uM. The data set is classed as ADME.

Data set [21] has as its target CYP2C9 (Homo sapiens, UniProt P11712). Put plainly: Inhibition of CYP2C9 (unknown origin) at 10 uM. The data set is classed as ADME.
In data set [22] the target is CYP3A4 (Homo sapiens, UniProt P08684). Put plainly: Inhibition of CYP3A4 (unknown origin) at 10 uM. The data set is classed as ADME.
The target in data set [23] is Voltage-gated inwardly rectifying potassium channel KCNH2 (Homo sapiens, UniProt Q12809). Put plainly: Inhibition of human ERG at 10 uM.
In data set [24] the target is Survival motor neuron protein (Homo sapiens) (UniProt Q16637). Put plainly: Stabilization of human SMN protein expressed in HEK293 cells expressing SMN2 promoter assessed as additive effect on SMN stabilization in presence of 0.1: 0.3 to 10:30 ratio of LDN-76070 to compound after 24 hrs by luciferase reporter gene assay. The data set is classed as cell-based. The method, boiled down: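 SMN2 reporter cells exposed 24 h to the two compounds alone or combined at constant ratio, DMSO held at 0.2%, and SMN-luc read. Theoretical additive effect taken as the sum of the single-agent activities.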

Structures are written as SMILES. The source made the active and inactive calls. No cut-off for these calls is given here. Where only a bound is given, the exact number is not on record here.

Sequence of Survival motor neuron protein (Homo sapiens) (Q16637 whole entry): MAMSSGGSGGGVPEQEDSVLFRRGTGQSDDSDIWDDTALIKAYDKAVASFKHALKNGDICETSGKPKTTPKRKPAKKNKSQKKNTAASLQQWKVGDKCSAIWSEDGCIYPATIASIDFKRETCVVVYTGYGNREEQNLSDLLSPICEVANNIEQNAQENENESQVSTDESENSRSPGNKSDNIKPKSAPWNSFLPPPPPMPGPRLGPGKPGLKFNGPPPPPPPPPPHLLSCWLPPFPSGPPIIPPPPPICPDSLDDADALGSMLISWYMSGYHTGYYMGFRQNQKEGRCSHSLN
Sequence of Voltage-gated inwardly rectifying potassium channel KCNH2 (Q12809 whole entry): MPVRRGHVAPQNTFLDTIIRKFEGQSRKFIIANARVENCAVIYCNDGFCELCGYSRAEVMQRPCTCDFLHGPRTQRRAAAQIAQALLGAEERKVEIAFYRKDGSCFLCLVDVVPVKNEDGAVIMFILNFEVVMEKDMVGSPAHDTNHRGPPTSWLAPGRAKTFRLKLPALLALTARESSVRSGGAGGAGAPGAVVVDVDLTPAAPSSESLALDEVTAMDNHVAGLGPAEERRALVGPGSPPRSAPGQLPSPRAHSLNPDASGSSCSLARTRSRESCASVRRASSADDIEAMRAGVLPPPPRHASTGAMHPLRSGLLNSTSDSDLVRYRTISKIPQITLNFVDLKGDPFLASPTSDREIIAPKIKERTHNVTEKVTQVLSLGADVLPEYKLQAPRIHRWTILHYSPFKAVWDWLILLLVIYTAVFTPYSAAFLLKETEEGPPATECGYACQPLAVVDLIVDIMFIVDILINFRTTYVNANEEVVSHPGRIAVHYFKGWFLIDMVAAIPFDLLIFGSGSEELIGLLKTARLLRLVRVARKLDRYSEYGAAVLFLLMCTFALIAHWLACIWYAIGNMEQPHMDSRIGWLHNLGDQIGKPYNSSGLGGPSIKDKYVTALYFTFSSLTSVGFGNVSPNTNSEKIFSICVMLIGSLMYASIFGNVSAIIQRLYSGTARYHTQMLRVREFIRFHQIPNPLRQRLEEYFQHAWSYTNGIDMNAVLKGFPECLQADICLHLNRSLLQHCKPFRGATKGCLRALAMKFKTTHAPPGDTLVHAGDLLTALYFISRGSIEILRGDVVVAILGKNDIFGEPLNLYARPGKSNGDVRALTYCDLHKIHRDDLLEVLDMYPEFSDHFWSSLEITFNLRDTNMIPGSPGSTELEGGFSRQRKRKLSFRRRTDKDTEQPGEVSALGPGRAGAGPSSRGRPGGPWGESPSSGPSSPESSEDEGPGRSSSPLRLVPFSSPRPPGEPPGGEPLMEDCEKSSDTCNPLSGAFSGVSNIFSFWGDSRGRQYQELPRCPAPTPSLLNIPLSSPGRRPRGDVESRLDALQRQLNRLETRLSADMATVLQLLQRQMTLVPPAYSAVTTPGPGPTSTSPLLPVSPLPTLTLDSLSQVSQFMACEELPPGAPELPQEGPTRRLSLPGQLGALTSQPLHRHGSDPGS
Sequence of CYP3A4 (P08684 whole entry): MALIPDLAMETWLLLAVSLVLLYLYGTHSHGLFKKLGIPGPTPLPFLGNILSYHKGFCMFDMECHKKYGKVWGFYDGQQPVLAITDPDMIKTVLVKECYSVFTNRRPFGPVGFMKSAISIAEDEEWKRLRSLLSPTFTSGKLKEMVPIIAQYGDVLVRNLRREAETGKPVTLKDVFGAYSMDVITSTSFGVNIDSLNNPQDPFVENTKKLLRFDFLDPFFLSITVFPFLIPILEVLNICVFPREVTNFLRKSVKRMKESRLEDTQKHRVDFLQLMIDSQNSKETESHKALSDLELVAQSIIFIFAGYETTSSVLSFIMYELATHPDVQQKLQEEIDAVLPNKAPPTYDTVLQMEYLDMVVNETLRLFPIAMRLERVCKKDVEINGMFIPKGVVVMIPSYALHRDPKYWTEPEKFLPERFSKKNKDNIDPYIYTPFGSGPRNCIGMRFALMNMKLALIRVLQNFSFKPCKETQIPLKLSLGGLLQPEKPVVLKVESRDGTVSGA
Sequence of CYP2C9 (P11712 whole entry): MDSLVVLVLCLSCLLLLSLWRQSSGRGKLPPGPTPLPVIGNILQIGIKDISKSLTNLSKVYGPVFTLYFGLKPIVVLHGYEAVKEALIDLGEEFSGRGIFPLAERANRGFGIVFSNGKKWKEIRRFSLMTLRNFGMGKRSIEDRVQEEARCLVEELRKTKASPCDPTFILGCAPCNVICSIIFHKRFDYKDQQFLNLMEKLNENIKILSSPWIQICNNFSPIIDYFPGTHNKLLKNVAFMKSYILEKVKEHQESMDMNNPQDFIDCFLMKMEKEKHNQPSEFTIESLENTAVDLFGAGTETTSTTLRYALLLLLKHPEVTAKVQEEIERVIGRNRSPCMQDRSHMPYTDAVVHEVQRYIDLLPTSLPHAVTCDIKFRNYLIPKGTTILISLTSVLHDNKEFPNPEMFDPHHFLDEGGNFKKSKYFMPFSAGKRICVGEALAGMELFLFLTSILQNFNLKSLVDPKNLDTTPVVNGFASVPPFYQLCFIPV

Broadly, the Cmax is the maximum level reached in the sampled fluid or tissue. In general, AUC refers to the area under the concentration-time curve, a measure of exposure. A low value points to less exposure. Broadly, the AUC(0-t) is the area under the concentration-time curve up to a stated or last time point. A high value points to more exposure. The Tmax is the time at which the peak concentration occurs. Usually inhibition stands for how much of the control response was suppressed. Read a high inhibition as strong suppression. For the compound `O=C(Nc1ncc(C2(O)CCC2)s1)c1ccc(F)c(Cl)c1`, the Activity in [1] was 190%; in [2], “Dose-dependent effect”; in data set [13], “Non-Toxic”; in data set [15], “Non-Toxic”. Also, the fold change (FC) in [3] amounted to 2. Moreover, in data set [4], the Cmax was 286 ng/mL. For the same compound, the Drug degradation in [5] is less than 5%. In addition, the results for the AUC in data set [6] and in [7] were 34291 ng·h/mL and 1641 ng·h/mL, respectively. In data set [8], this compound had an area under the curve AUC(0-t) at 24 h of 2220 ng·h/mL. Moreover, in [9], the Tmax was 0.5 h. The t1/2 in [10] is 1.9 h; in data set [11], 2.8 h; in [14] it was more than 2 h. The outcome in [12], in [17], in data set [18] and in data set [19] was inactive. Also, the result in data set [16] and in data set [24] was Active. In addition, the inhibition at 10 µM in data set [20], in data set [21] and in [22] was less than 50% each time. Moreover, in data set [23], the “inhibition (INH)” value is given as “Not Active”.
